Active and inactive are the calls of the source. No cut-off for these calls is given here.
How the values were obtained:
[1] = target: Casein kinase I homolog 1 (Saccharomyces cerevisiae S288c) (UniProt P23291); test: Inhibition of yeast CK1 assessed as residual activity at 0.1 uM relative to control
[2] = target: Ribosomal protein S6 kinase alpha-1 (Rattus norvegicus) (UniProt Q63531); test: Inhibition of N-terminal His6 and HA (YPYDV PDYA) tagged recombinant full-length (1 to end residues) rat Rsk1 expressed in baculovirus infected Sf21 cells assessed as residual activity at 0.1 uM relative to control
Ribosomal protein S6 kinase alpha-1 (Rattus norvegicus), sequence (Q63531 whole entry): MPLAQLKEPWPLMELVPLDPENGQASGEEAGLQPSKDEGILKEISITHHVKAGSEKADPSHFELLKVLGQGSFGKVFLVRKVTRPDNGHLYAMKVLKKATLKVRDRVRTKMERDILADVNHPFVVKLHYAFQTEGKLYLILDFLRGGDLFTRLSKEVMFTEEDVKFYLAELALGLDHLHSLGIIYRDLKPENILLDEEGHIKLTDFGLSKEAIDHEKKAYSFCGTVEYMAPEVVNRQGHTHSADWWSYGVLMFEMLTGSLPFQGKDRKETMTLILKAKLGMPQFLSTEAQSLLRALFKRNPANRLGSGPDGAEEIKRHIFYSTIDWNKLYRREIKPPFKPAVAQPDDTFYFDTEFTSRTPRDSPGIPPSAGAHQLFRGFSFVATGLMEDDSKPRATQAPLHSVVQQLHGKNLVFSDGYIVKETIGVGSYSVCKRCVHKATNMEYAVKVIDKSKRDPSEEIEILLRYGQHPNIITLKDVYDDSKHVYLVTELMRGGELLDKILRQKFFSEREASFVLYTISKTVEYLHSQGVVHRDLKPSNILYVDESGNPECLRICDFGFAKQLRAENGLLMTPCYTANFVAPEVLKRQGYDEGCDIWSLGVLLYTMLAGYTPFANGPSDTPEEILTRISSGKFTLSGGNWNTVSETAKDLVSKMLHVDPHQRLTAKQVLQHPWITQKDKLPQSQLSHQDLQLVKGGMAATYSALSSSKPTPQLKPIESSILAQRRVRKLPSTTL

[3] = target: Serine/threonine-protein kinase DCLK2 (Homo sapiens) (UniProt Q8N568); test: Inhibition of N-terminal 6His-tagged recombinant human DCAMKL2 (376 to end residues) expressed in baculovirus infected Sf21 cells assessed as residual activity at 1 uM relative to control
[4] = Antiproliferative activity against human M-07e cells assessed as inhibition of cell growth incubated for 72 hrs by cell-titer glo assay; format: functional, cell-based
Method in brief: (§1)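 Cells seeded at 10,000–30,000/cm² (adherent) or 100,000/mL (nonadherent) in medium with 10% fetal calf serum; after 24 h, treated in duplicate with serial dilutions for 72 h. Viable cell number read by CellTiter-Glo luminescence; IC50 from sigmoidal fit; at least two independent experiments.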

[5] = Clearance in male cynomolgus monkey at 5 mg/kg, iv by LC-MS analysis; format: ADME, organism-based, Macaca fascicularis; conditions: in vivo
[6] = target: Vascular endothelial growth factor receptor 2 (Homo sapiens, UniProt P35968); test: Inhibition of VEGFR2 (unknown origin) in presence of [gamma-33P]ATP
[7] = target: Casein kinase I homolog 1 (Saccharomyces cerevisiae S288c) (UniProt P23291); test: Inhibition of yeast CK1 assessed as residual activity at 1 uM relative to control
[8] = tested on: KG-1; test: Antiproliferative activity against human KG-1 cells assessed as inhibition of cell growth incubated for 72 hrs by cell-titer glo assay; format: functional, cell-based; conditions: KG-1, 72 h; method in brief: as §1
[9] = tested on: SF-539; test: Antiproliferative activity against human SF-539 cells assessed as inhibition of cell growth incubated for 72 hrs by cell-titer glo assay; format: functional, cell-based; conditions: SF-539, 72 h
Method in brief: (§2)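 Cells from ATCC or ECACC, kept in supplier-recommended medium with 1% penicillin-streptomycin at 37°C, 5% CO₂. Seeded at 10,000–30,000/cm² (adherent) or 100,000/mL (nonadherent) in medium with 10% fetal calf serum. Dosed after 24 h in duplicate with serial dilutions. Viable cells read by CellTiter-Glo 72 h later. IC50 from sigmoidal fit. At least two independent experiments.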

[10] = tested on: U2OS; test: Effect on cell morphology in human U2OS cells expressing GFP/alpha-tubulin fusion protein assessed as aberrant number of spindle poles at 1 uM incubated for 24 hrs by laser scanning confocal microscopy analysis; format: functional, cell-based
[11] = target: Tyrosine-protein kinase Mer (Homo sapiens) (UniProt Q12866); test: Inhibition of N-terminal GST-tagged recombinant human Mer (557 to 882 residues) expressed in baculovirus infected Sf21 cells assessed as residual activity at 1 uM relative to control
Tyrosine-protein kinase Mer (Homo sapiens), sequence (Q12866 whole entry, the tested form may be a part): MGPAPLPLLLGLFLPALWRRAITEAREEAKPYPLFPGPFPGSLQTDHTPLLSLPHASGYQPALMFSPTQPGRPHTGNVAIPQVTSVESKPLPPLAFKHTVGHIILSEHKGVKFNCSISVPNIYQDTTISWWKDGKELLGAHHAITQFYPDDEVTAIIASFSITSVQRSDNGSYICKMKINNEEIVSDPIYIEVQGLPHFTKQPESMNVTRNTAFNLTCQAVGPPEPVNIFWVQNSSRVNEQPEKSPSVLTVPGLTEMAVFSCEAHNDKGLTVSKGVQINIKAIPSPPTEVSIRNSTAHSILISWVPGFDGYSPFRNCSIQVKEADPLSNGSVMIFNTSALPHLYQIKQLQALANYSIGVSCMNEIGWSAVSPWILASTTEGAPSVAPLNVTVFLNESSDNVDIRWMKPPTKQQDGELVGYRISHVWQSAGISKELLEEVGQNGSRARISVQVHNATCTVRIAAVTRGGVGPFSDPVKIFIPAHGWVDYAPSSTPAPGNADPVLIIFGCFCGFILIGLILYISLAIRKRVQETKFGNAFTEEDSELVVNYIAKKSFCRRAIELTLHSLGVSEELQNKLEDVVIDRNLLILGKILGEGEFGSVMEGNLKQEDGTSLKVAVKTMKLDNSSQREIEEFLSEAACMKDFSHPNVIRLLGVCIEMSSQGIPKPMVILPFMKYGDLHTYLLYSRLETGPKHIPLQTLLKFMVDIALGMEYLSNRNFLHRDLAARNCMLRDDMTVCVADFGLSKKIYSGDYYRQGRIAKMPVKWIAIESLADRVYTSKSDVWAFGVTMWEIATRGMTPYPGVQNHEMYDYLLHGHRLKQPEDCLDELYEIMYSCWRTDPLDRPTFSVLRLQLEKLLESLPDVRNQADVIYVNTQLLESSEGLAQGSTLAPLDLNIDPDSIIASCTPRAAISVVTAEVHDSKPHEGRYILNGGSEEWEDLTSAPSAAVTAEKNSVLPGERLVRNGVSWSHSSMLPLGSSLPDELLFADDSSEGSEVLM

[12] = AUC in male cynomolgus monkey at 5 mg/kg, iv by LC-MS analysis; format: ADME, organism-based, Macaca fascicularis; conditions: in vivo
[13] = tested on: SW948; test: Antiproliferative activity against human SW948 cells assessed as inhibition of cell growth incubated for 72 hrs by cell-titer glo assay; format: functional, cell-based; conditions: SW948, 72 h
[14] = tested on: DLD-1; test: Antiproliferative activity against human DLD-1 cells assessed as inhibition of cell growth incubated for 72 hrs by cell-titer glo assay; format: functional, cell-based; conditions: DLD-1, 72 h
Method in brief: (§3)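 Cells seeded 10,000–30,000/cm² (adherent) or 100,000/mL (suspension) in medium with 10% fetal calf serum; after 24 h treated in duplicate with serial dilutions for 72 h. Viable cells read by CellTiter-Glo luminescence; IC50 from sigmoidal fit; at least two independent experiments.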

[15] = Tmax in Beagle dog at 5 mg/kg, po by LC-MS analysis; format: ADME, organism-based, Canis lupus familiaris; conditions: in vivo
[16] = tested on: BT-20; test: Antiproliferative activity against human BT-20 cells assessed as inhibition of cell growth incubated for 72 hrs by cell-titer glo assay; format: functional, cell-based; conditions: BT-20, 72 h; method in brief: as §3
[17] = target: High affinity nerve growth factor receptor (Homo sapiens, UniProt P04629); test: Inhibition of TRKA (unknown origin) in presence of [gamma-33P]ATP
High affinity nerve growth factor receptor, sequence (P04629 whole entry): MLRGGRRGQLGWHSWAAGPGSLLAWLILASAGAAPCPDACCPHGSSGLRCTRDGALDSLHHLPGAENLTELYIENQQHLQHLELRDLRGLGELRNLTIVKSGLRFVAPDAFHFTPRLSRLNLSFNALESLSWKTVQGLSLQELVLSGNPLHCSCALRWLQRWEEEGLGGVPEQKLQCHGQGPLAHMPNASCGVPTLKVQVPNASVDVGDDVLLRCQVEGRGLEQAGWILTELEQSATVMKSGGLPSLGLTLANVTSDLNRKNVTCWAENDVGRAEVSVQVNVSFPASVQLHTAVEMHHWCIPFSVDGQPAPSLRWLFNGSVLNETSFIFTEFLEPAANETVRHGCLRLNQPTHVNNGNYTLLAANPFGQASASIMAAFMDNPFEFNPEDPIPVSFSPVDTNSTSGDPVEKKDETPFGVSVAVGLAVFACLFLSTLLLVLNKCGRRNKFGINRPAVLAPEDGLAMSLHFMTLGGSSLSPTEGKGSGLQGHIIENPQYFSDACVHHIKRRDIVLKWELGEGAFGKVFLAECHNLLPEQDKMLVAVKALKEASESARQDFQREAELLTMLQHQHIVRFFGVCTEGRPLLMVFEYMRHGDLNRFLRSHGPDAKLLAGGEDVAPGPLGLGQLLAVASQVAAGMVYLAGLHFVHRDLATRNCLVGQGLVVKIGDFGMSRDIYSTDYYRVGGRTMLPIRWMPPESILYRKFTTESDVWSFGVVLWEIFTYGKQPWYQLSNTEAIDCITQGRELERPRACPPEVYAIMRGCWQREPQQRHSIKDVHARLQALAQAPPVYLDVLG

[18] = tested on: LS180; test: Antiproliferative activity against human LS180 cells assessed as inhibition of cell growth incubated for 72 hrs by cell-titer glo assay; format: functional, cell-based; conditions: LS180, 72 h; method in brief: as §1
[19] = tested on: HOP-92; test: Antiproliferative activity against human HOP-92 cells assessed as inhibition of cell growth incubated for 72 hrs by cell-titer glo assay; format: functional, cell-based; conditions: HOP-92, 72 h; method in brief: as §1
[20] = Inhibition of CDK2/CycA (unknown origin) in presence of [gamma-33P]ATP; design: species or system Homo sapiens
[21] = Volume of distribution at steady state in Beagle dog at 5 mg/kg, iv by LC-MS analysis; format: ADME, organism-based, Canis lupus familiaris; conditions: in vivo, read-out: Vdss
[22] = tested on: ACHN; test: Antiproliferative activity against human ACHN cells assessed as inhibition of cell growth incubated for 72 hrs by cell-titer glo assay; format: functional, cell-based; method in brief: as §3
[23] = tested on: U-251; test: Antiproliferative activity against human U-251 cells assessed as inhibition of cell growth incubated for 72 hrs by cell-titer glo assay; format: functional, cell-based; conditions: U-251, 72 h
[24] = target: Mitogen-activated protein kinase kinase kinase 5 (Homo sapiens) (UniProt Q99683); test: Inhibition of N-Terminal GST and C-terminal His6-tagged recombinant human ASK1 (649 to 946 residues) expressed in E. coli cell assessed as residual activity at 1 uM relative to control
[25] = tested on: NCI-H1975; test: Antiproliferative activity against human NCI-H1975 cells assessed as inhibition of cell growth incubated for 72 hrs by cell-titer glo assay; format: functional, cell-based; conditions: NCI-H1975, 72 h; method in brief: as §2
[26] = target: Ephrin type-B receptor 3 (Homo sapiens) (UniProt P54753); test: Inhibition of N-terminal His6-tagged recombinant human EphB3 (599 to 920 residues) expressed in baculovirus infected Sf21 cells assessed as residual activity at 1 uM relative to control
Ephrin type-B receptor 3 (Homo sapiens), sequence (P54753 whole entry, the tested form may be a part): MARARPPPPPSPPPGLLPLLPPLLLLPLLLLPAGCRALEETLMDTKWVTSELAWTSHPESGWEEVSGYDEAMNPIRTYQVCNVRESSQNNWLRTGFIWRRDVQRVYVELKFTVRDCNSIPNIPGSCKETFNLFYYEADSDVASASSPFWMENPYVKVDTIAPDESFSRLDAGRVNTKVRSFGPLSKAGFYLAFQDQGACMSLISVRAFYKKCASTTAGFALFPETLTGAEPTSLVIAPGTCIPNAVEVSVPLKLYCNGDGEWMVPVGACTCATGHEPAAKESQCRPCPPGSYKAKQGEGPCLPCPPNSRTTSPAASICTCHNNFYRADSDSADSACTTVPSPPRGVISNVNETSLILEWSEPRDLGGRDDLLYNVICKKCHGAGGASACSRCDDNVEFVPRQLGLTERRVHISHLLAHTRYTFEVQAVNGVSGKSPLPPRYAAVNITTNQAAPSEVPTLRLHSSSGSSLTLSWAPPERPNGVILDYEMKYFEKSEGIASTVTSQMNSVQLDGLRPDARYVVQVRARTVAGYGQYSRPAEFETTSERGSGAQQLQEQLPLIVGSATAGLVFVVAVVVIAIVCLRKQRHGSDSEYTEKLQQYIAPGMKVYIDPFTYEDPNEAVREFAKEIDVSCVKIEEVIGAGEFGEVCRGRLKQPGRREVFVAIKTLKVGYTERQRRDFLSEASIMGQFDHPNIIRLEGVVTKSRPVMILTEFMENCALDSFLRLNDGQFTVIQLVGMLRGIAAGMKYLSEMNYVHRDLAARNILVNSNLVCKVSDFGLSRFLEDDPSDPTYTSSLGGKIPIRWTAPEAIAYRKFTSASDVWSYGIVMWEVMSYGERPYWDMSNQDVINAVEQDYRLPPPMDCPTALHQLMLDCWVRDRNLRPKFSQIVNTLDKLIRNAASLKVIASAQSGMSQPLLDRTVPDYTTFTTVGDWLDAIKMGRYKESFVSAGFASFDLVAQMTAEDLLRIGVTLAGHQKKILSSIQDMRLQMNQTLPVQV

[27] = tested on: HCT-15; test: Antiproliferative activity against human HCT-15 cells assessed as inhibition of cell growth incubated for 72 hrs by cell-titer glo assay; format: functional, cell-based; conditions: HCT-15, 72 h; method in brief: as §1
[28] = target: Mitogen-activated protein kinase 11 (Homo sapiens) (UniProt Q15759); test: Inhibition of N-terminal GST fusion protein corresponding to full-length human SAPK2b expressed in E. coli assessed as residual activity at 1 uM relative to control
Mitogen-activated protein kinase 11 (Homo sapiens), sequence (Q15759 whole entry, the tested form may be a part): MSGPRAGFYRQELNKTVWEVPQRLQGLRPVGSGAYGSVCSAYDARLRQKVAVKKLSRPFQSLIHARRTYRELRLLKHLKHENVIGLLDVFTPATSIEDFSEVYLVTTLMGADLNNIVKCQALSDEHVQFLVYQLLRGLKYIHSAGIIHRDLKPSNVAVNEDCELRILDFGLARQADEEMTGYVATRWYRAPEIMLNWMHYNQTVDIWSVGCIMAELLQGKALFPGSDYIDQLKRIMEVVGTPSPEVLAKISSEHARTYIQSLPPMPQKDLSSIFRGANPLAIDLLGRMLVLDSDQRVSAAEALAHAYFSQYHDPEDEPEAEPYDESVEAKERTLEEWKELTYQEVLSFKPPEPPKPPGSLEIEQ

Casein kinase I homolog 1 (Saccharomyces cerevisiae S288c), sequence (P23291 whole entry): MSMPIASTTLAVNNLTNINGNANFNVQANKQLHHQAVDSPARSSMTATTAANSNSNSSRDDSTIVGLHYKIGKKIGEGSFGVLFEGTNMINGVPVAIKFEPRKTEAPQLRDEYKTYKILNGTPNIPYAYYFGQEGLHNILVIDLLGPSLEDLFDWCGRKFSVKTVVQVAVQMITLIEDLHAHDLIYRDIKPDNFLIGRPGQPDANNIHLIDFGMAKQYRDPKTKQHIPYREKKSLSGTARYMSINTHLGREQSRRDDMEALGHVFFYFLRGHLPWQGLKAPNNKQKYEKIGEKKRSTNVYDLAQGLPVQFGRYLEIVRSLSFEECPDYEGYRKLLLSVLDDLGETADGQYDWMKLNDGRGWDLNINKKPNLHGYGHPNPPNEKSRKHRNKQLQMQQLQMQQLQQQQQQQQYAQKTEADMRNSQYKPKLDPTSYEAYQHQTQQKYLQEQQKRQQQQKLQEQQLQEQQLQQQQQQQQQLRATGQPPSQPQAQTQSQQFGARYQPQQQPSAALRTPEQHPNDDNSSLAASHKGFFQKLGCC

In the case of `CN1CCN(c2ccc(OC(F)(F)F)c(Nc3ncc4c(n3)-c3c(c(C(N)=O)nn3CCO)CC4)c2)CC1` [ONVANSERTIB], the Activity [1] is reported as 42%, the Activity [2] is reported as 113% and the Activity [3] is reported as 90%. For the same molecule, the IC50 [4] was 66 nM, the clearance [5] was 11.2 mL/min/kg and the IC50 [6] was greater than 10 µM. The Activity [7] was 24%, the IC50 [8] was 58 nM and the IC50 [9] was 47 nM. For the same molecule, the Activity [10] was “Active”, the Activity [11] was 64% and the AUC [12] was 14.1 µM·h. The IC50 [13] was 124 nM, the IC50 [14] was 329 nM and the Tmax [15] was 1.2 h. The IC50 [16] was 93 nM, the IC50 [17] was greater than 10 µM and the IC50 [18] was 192 nM. For the same molecule, the IC50 [19] was 283 nM, the IC50 [20] was greater than 10 µM and the Vd [21] was 9.5 L/kg. It also gave an IC50 [22] of 429 nM, an IC50 [23] of 190 nM and an Activity [24] of 125%. The IC50 [25] was 398 nM, the Activity [26] was 87% and the IC50 [27] was 156 nM. The Activity [28] was 146%.
